# Columns and labels:
# Assay type in all cases: functional, Stomach
# [1] = tested on: Rattus norvegicus; experiment: Gastroprotective activity against ethanol-induced gastric ulcer in fasted rat accessed as gastric ulcer index at 20 mg/kg, ip; details: route intraperitoneal
# Procedure, shortened: (§1)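 Rats housed singly, fasted 36 h; test drug given, then 1 h later ulcer induced by oral 1 ml 70% ethanol in distilled water. Killed by cervical dislocation 1 h after ethanol; stomach opened along greater curvature, saline-rinsed, pinned flat. Ulcers counted; each lesion length measured by Vernier caliper, summed as ulcer index. Mean, SD, SE; one-way ANOVA then LSD pairwise test.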
# [2] = tested on: Rattus norvegicus; experiment: Gastroprotective activity against ethanol-induced gastric ulcer in fasted rat accessed as number of ulcer at 20 mg/kg, ip; details: route intraperitoneal; procedure, shortened: as §1
# [3] = species: Rattus norvegicus; experiment: Preventive index against ethnol-induced gastric ulcer rat in treated group to control group
# Procedure, shortened: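 Preventive index = percentage inhibition of gastric mucosal damage: PI = 100 − (ulcer index of treated group / ulcer index of control group × 100). Ulcer index is the summed caliper-measured lesion lengths, taken 1 h after oral 1 ml 70% ethanol in 36 h fasted rats dosed 1 h before ethanol. Compared by one-way ANOVA.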
SMILES,Activity [1],Activity [2],Preventive_index [3]
O=c1cc(-c2ccccc2)oc2cc3occc3c(O)c12,38.3 mm,25.5,24.3
COc1c2ccoc2cc2oc(-c3ccc(Cl)cc3)cc(=O)c12,33.2 mm,25.5,34.5
O=c1cc(-c2ccc(Cl)cc2)oc2cc3occc3c(O)c12,33.5 mm,22.2,33.9
COc1c2ccoc2c(CN2CCOCC2)c2oc(-c3ccc(Cl)cc3)cc(=O)c12,37.2 mm,26,26.6
O=c1cc(-c2ccccc2)oc2c(CN3CCOCC3)c3occc3c(O)c12,37.5 mm,26.5,26
COc1c2ccoc2c(CN2CCOCC2)c2oc(-c3cccnc3)cc(=O)c12,40.8 mm,25,19.5
COc1c2ccoc2cc2oc(-c3ccccc3)c(CN3CCOCC3)c(=O)c12,29.6 mm,21.8,41.6
COc1c2occc2c(OC)c2c(=O)c(CN3CCN(C)CC3)c(-c3cccnc3)oc12,28.2 mm,18.8,44.4
COc1c2ccoc2c(CN2CCN(C)CC2)c2oc(-c3cccnc3)cc(=O)c12,29.7 mm,23.7,41.5
COc1c2ccoc2c(CN2CCOCC2)c2oc(-c3ccccc3)cc(=O)c12,39.8 mm,27.8,21.4
COc1c2ccoc2cc2oc(-c3cccnc3)c(CN(C)C)c(=O)c12,31 mm,21.2,38.8
COc1c2ccoc2cc2oc(-c3ccccc3)cc(=O)c12 [PINNATIN],34.8 mm,23.7,31.3
COc1ccc(-c2cc(=O)c3c(OC)c4ccoc4cc3o2)cc1,24 mm,19.7,52.6
O=c1cc(-c2ccc(Cl)cc2)oc2c(CN3CCOCC3)c3occc3c(O)c12,42.5 mm,28.5,16.1

# — ChEMBL document CHEMBL1147889, “Synthesis of 6- and 9-alkylaminomethyl furoflavones as gastroprotective agents” (2007)
